According to paper PMC2978023 (Journal of immunology (Baltimore, Md. : 1950), 2008):
Values belong to the compound of their own block, whether it stands above or below them. Peptide text beside a SMILES is read from it. * marks the point of attachment. Cbz = O=C(OCc1ccccc1)*

Tests used:
[1] = system: PMN; conditions: ref [6]–[9]; cited from earlier work
[2] = system: caspase-8; assay: Caspase-8 cleavage in PMN lysates, Western blot; type: cell-based, human; conditions: PMN lysate, 16 h; proteins 1 μM, peptides 100 μM; six donors
[3] = system: mock-transfected K562 cells; assay: Apoptosis of mock-transfected K562 cells, annexin V, FACS; type: cell-based, human; conditions: 16 h, 37 °C; proteins 1 μM, peptides 100 μM; no ligand 81 ± 8; mean ± SEM, n = 5
[4] = system: Bax; assay: Bax cleavage in K562 cell lysates, Western blot; type: cell-based, human; conditions: K562 αMβ2 transfectants, 24 h, 37 °C; proteins 1 μM, peptides 100 μM
[5] = system: caspase-8; assay: Caspase-8 cleavage in K562 cell lysates, Western blot; type: cell-based, human; conditions: K562 αMβ2 transfectants, 24 h, 37 °C; proteins 1 μM, peptides 100 μM
[6] = system: caspase-3; assay: Caspase-3 cleavage in PMN lysates, Western blot; type: cell-based, human; conditions: PMN lysate, 16 h; proteins 1 μM, peptides 100 μM; six donors
[7] = system: ERK1/2; assay: ERK1/2 phosphorylation in transfected K562 cells, Western blot; type: cell-based, human; conditions: 37 °C; for ERK1/2 activation, αM cells: K562 expressing αM, 30 min; for ERK1/2 activation, αMβ2 cells: K562 expressing αMβ2, 30 min; for ERK1/2 phosphorylation, mock and β2 cells: K562 mock or expressing β2, 30 min
Outline: (§1)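 Transiently transfected K562 cells (αM, β2, αMβ2 or mock) were exposed to ligands for 30 min at 37°C and lysed in ice-cold buffer. Equal protein was run on SDS-PAGE and blotted with the PathScan Multiplex Western Cocktail I, then reprobed for total ERK1/2; blots shown are representative of three experiments.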

[8] = system: Akt; assay: Akt phosphorylation in transfected K562 cells, Western blot; type: cell-based, human; conditions: 37 °C; for Akt phosphorylation, αM, β2 and mock cells: K562 expressing αM or β2, or mock-transfected, 30 min; for Akt phosphorylation, αMβ2 cells: K562 expressing αMβ2, 30 min
Outline: as §1

[9] = system: β2 subunit on K562 cells; assay: Soluble ligand binding to K562 cells expressing β2, FACS; set-up: species or system human; conditions: 40 min, 37 °C
Outline: (§2)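 Transiently transfected K562 cells were incubated with soluble Alexa 488-labelled Plg or Ang(1–4) for 40 min at 37°C in HBSS containing 1 mM CaCl₂ and 1 mM MgCl₂. Cells were washed twice and bound ligand was quantified by FACS; three independent experiments. For inhibition, cells were pretreated for 20 min at 37°C with function-blocking anti-αM or anti-β2 mAbs (20 μg/ml) or NIF (20 nM).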

[10] = target: recombinant purified β2 subunit (Homo sapiens, UniProt P05107); assay: Solid-phase binding to purified β2 subunit; conditions: solid-phase binding, αM versus β2
Outline: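 Purified recombinant αMβ2, αM or β2 (from HEK293 lines) was coated overnight at 4°C in TBS with 10 mM n-octyl-β-D-glucopyranoside and postcoated with 0.5% PVP for 1 h at 37°C. Biotinylated Plg or Ang(1–4) (0–10 μM) was bound for 2 h at 37°C in the same buffer plus 1 mM CaCl₂/MgCl₂. Binding was detected with alkaline phosphatase–avidin and pNPP at A405. Kd came from a one-site binding fit.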

[11] = system: Bax; assay: Bax cleavage in PMN lysates, Western blot; type: cell-based, human; conditions: PMN lysate, 16 h; proteins 1 μM, peptides 100 μM; six donors
[12] = system: αM subunit on K562 cells; assay: Soluble ligand binding to K562 cells expressing αM, FACS; set-up: species or system human; conditions: 40 min, 37 °C
Outline: as §2

[13] = system: ERK1/2; assay: ERK1/2 phosphorylation in PMNs, Western blot; type: cell-based, human; conditions: PMN stimulated with 1 nM PMA, 30 min, 37 °C; proteins 1 μM, peptides 100 μM
Outline: (§3)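 Human PMNs stimulated with 1 nM PMA were incubated with ligands for 30 min at 37°C in HBSS with 1 mM CaCl₂, 1 mM MgCl₂, 0.1% BSA, pH 7.4. Cells were lysed in ice-cold Tris/EDTA/detergent buffer with phosphatase and protease inhibitors. Equal protein was immunoblotted for phospho- and total Akt or ERK1/2, with actin. Inhibition arm: 20 min pretreatment at 37°C with 10 μM Akt inhibitor, 50 μM PD98059, 50 nM NIF, or F(ab′)₂ anti-αM or anti-MHC-1 (20 μg/ml), then 1 μM Plg.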

[14] = system: caspase-3; assay: Caspase-3 cleavage in K562 cell lysates, Western blot; type: cell-based, human; conditions: K562 αMβ2 transfectants, 24 h, 37 °C; proteins 1 μM, peptides 100 μM
[15] = system: Akt; assay: Akt phosphorylation in PMNs, Western blot; type: cell-based, human; conditions: PMN stimulated with 1 nM PMA, 30 min, 37 °C; proteins 1 μM, peptides 100 μM
Outline: as §3

[16] = system: αMβ2 on K562 cells; assay: Soluble ligand binding to K562 cells expressing αMβ2, FACS; set-up: species or system human; conditions: 40 min, 37 °C
Outline: as §2

[17] = system: αMβ2; assay: αMβ2 clustering on PMNs, fluorescence microscopy; type: cell-based, human; conditions: 4 h, 37 °C; for αMβ2 macroclusters on PMN surface: proteins 1 μM, peptides 100 μM, anti-αM OKMI staining, four donors; for effect on Plg-dependent αMβ2 clustering: Plg 1 μM + inhibitor, MβCD 5 mM, peptide 18 0.5 μM, H7 300 μM, BDM 20 mM, cytochalasin D 10 μM, calpain inhibitor III 10 μM
Outline: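 Human PMNs were exposed to ligands (proteins 1 μM, peptides 100 μM) for 4 h at 37°C, or to 1 μM Plg together with clustering inhibitors at the final concentrations used in apoptosis assays. Cells were fixed in 4% paraformaldehyde and stained with anti-αM mAb OKMI plus Alexa 488 goat anti-mouse IgG. They were cytospun, mounted and imaged by fluorescence microscopy (×40/0.7 NA); PMNs came from four donors.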

[18] = system: αMβ2 on PMN; assay: Soluble Alexa 488-labeled ligand binding to PMN, FACS; set-up: species or system human; conditions: clustering inhibitor, 1 h, 37 °C, mean ± SEM, n = 3
Outline: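 Human PMNs were incubated for 1 h at 37°C in HBSS/Ca²⁺/Mg²⁺ with soluble Alexa 488-labelled Plg or Fg, with or without clustering inhibitors. After two buffer washes, bound ligand was read by FACS; mean ± SEM, n = 3.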

[19] = system: human PMNs; conditions: for PMN early/late apoptosis (% annexin V+ cells), inhibitor + Fg: clustering inhibitor + Fg 1 μM; for PMN early/late apoptosis (% annexin V+ cells), inhibitor + Fg / PMN early/late apoptosis (% annexin V+ cells), inhibitor + P1 / PMN early/late apoptosis (% annexin V+ cells), inhibitor + P2-C / PMN early/late apoptosis (% annexin V+ cells), inhibitor + Plg: 16 h, 37 °C, mean ± SEM, n = 5; for PMN early/late apoptosis (% annexin V+ cells), inhibitor + P1: clustering inhibitor + P1 100 μM; for PMN early/late apoptosis (% annexin V+ cells), inhibitor + P2-C: clustering inhibitor + P2-C 100 μM; for PMN early/late apoptosis (% annexin V+ cells), inhibitor + Plg: clustering inhibitor + Plg 1 μM

recombinant purified β2 subunit, sequence (P05107 23-769): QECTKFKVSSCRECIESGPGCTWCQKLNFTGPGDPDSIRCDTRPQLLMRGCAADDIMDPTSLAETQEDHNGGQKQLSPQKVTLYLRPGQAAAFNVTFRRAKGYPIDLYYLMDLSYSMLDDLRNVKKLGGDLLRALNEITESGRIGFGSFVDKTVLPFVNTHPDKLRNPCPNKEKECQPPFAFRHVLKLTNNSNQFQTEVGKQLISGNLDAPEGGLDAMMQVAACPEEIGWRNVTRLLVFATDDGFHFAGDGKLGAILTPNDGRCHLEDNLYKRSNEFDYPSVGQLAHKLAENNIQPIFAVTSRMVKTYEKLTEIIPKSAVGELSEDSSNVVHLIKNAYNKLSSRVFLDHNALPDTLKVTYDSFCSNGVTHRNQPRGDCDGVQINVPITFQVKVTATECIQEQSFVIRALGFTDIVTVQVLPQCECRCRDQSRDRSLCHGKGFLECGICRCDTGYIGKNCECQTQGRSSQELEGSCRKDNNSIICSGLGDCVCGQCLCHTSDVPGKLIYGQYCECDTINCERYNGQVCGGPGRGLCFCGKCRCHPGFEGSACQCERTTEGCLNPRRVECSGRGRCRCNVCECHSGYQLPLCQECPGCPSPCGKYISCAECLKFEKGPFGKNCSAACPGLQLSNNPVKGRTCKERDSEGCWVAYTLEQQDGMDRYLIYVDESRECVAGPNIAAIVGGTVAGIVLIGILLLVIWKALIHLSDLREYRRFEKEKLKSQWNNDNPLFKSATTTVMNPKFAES

Compound: angiostatin [Ang(1–4)]
- caspase-8 fragment [2]: detected
- K562 early/late apoptosis (% annexin V+ cells), mock [3]: 78 ± 8%
- Bax cleavage product, αMβ2 cells [4]: present
- caspase-8 cleavage product, αMβ2 cells [5]: present
- 18-kDa caspase-3 fragment [6]: detected
- ERK1/2 activation, αM cells [7]: poorly induced
- ERK1/2 activation, αMβ2 cells [7]: poorly induced
- ERK1/2 phosphorylation, mock and β2 cells [7]: poorly induced
- Akt phosphorylation, αM, β2 and mock cells [8]: failed to induce Akt activation
- Akt phosphorylation, αMβ2 cells [8]: failed to induce Akt activation
- soluble ligand binding, β2 cells (in words) [9]: failed to bind soluble Ang([1]– [4])
- recognition by individual integrin subunits (in words) [10]: recognized only by the αM and not by the β2 subunit
- 22-kDa Bax fragment [11]: detected
- soluble ligand binding, αM cells (in words) [12]: bound both ligands
- caspase-3 cleavage product, αMβ2 cells [14]: present
- Akt phosphorylation [15]: negligible
- soluble ligand binding, αMβ2 cells (in words) [16]: bound both ligands
- αMβ2 macroclusters on PMN surface [17]: did not support αMβ2 clustering

Compound: methyl-β-cyclodextrin [MβCD]
- ligand binding, inhibitor, no ligand (background) [18]: 3.09 ± 0.4 MFI
- PMN early/late apoptosis (% annexin V+ cells), inhibitor + Fg [19]: 59.3 ± 15%
- PMN early/late apoptosis (% annexin V+ cells), inhibitor + P1 [19]: 66.3 ± 18%
- PMN early/late apoptosis (% annexin V+ cells), inhibitor + P2-C [19]: 75.6 ± 17%
- PMN early/late apoptosis (% annexin V+ cells), inhibitor + Plg [19]: 75.0 ± 13%

Compound: CC(C)[C@H](NC(=O)OCc1ccccc1)C(=O)N[C@H](C=O)Cc1ccccc1 [Calpain inhibitor III] (Cbz-Val-Phe-aldehyde)
- ligand binding, inhibitor, no ligand (background) [18]: 3.4 ± 0.4 MFI
- PMN early/late apoptosis (% annexin V+ cells), inhibitor + Fg [19]: 88.9 ± 23%
- PMN early/late apoptosis (% annexin V+ cells), inhibitor + P1 [19]: 94.5 ± 22%
- PMN early/late apoptosis (% annexin V+ cells), inhibitor + P2-C [19]: 74.7 ± 19%
- PMN early/late apoptosis (% annexin V+ cells), inhibitor + Plg [19]: 97.1 ± 22%
- effect on Plg-dependent αMβ2 clustering [17]: blocked or significantly reduced

Compound: C=C1[C@@H](C)[C@H]2[C@H](Cc3ccccc3)NC(=O)[C@]23[C@H](OC(C)=O)/C=C/[C@@](C)(O)C(=O)[C@@H](C)C/C=C/[C@H]3[C@@H]1O [Cytochalasin D, cytochalasin D]
- ligand binding, inhibitor, no ligand (background) [18]: 2.3 ± 0.3 MFI
- PMN early/late apoptosis (% annexin V+ cells), inhibitor + Fg [19]: 55.5 ± 18%
- PMN early/late apoptosis (% annexin V+ cells), inhibitor + P1 [19]: 66.07 ± 15%
- PMN early/late apoptosis (% annexin V+ cells), inhibitor + P2-C [19]: 77.4 ± 16%
- PMN early/late apoptosis (% annexin V+ cells), inhibitor + Plg [19]: 66.6 ± 15%
- effect on Plg-dependent αMβ2 clustering [17]: blocked or significantly reduced

Compound: NCCCCCC(=O)O [ε-aminocaproic acid]
- effect on Plg-dependent PMN survival (in words) [19]: reduced

More lines, main results first:

- recognition by individual integrin subunits (in words) [10]: engage both integrin subunits
Compound: fibrinogen [Fg]
- effect on PMN apoptosis [1]: delay PMN apoptosis
- caspase-8 fragment [2]: absent
- K562 early/late apoptosis (% annexin V+ cells), mock [3]: 72 ± 13%
- Bax cleavage product, αMβ2 cells [4]: not detected
- caspase-8 cleavage product, αMβ2 cells [5]: not detected
- 18-kDa caspase-3 fragment [6]: absent
- ERK1/2 activation, αM cells [7]: strongly induced
- ERK1/2 activation, αMβ2 cells [7]: strongly induced
- ERK1/2 phosphorylation, mock and β2 cells [7]: poorly induced
- Akt phosphorylation, αM, β2 and mock cells [8]: not in K562 cells expressing the individual αM or β2 subunits (Fig. 6A) or mock-transfected cells
- Akt phosphorylation, αMβ2 cells [8]: robust Akt phosphorylation
- soluble ligand binding, β2 cells (in words) [9]: bound soluble Fg
- 22-kDa Bax fragment [11]: absent
- soluble ligand binding, αM cells (in words) [12]: bound soluble Fg
- ERK1/2 activation [13]: induced ERK1/2 activation
- caspase-3 cleavage product, αMβ2 cells [14]: not detected
- Akt phosphorylation [15]: robust Akt phosphorylation
- soluble ligand binding, αMβ2 cells (in words) [16]: bound soluble Fg
- αMβ2 macroclusters on PMN surface [17]: detected

- ligand binding, inhibitor, no ligand (background) [18]: 3.2 ± 0.6 MFI
Compound: CC1CNCCN1S(=O)(=O)c1cccc2cnccc12.Cl.Cl (centres unmarked) [H7, 1-(5-isoquinolinylsulfonyl)-2-methylpiperazine dihydrochloride]
- PMN early/late apoptosis (% annexin V+ cells), inhibitor + Fg [19]: 62.3 ± 16%
- PMN early/late apoptosis (% annexin V+ cells), inhibitor + P1 [19]: 60.1 ± 14%
- PMN early/late apoptosis (% annexin V+ cells), inhibitor + P2-C [19]: 78.6 ± 17%
- PMN early/late apoptosis (% annexin V+ cells), inhibitor + Plg [19]: 79.2 ± 18%
- effect on Plg-dependent αMβ2 clustering [17]: blocked or significantly reduced
